Compound activity (PubChem BioAssay)
Hits are enriched below; roughly 1.8% of the tested compounds scored in any of these assays.
TRAIL sens C8 = viability loss with TRAIL in NB7+C8 cells, primary screen, TRAIL sensitizer project, cell-based, ATPlite luminescence | inhibition (viability loss, TRAIL sensitization), % at 10 µM | 360,000 tested, 1% active | AID 624354, 2012;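 active = compounds causing at least 50% loss of cell viability in the single-dose screen, relative to plate controls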
STAT3 inh = IL-6 driven STAT3 reporter inhibitors, primary screen, U3A cells, luciferase, luminescence, MLSCN library. IL-6 STAT3-luciferase reporter; host cell line lacks STAT1. inhibition, % at 5.5 µM. 190,000 tested, 0.89% active. AID 862, 2007;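 active = inhibition above the mean inhibition across all screened compounds plus 3 SD, cut at about 44% in these data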;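 also: 0% = DMSO only wells and 100% = 100 µM nifuroxazide control wells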
STAT1 inh = STAT1 signaling inhibitors, primary screen, cell-based, HTS, luciferase reporter. AID 920, 2007. 200,000 tested, 0.35% active. inhibition, % at 5.5 µM. NIH 3T3 STAT1-luciferase reporter, IFN-gamma, luminescence;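 active = inhibition above a set limit, the mean inhibition across all tested compounds plus 3 SD, cut at about 34% in these data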;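 also: 0% = IFN-gamma with DMSO and 100% = IFN-gamma with 300 µM nifuroxazide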
PPC-1+TRAIL kill = compounds killing PPC-1 cancer cells with TRAIL present, primary screen, TRAIL potentiator project, ATPLite luminescence, uHTS. PPC-1 cells + TRAIL, ATPLite viability luminescence. cell killing (% activity), % at 4 µM or 5 µM. 220,000 tested, 0.41% active. AID 1443, 2008;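 active = cell killing above 50% in the first pass at 4 µM, then a duplicate retest at 5 µM averaging 50% or more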;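 also: plate controls were cells with TRAIL plus DMSO for no effect and medium-only wells lacking cells for full effect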
STAT3 act-1 = IL-6 driven STAT3 reporter potentiators, primary screen, U3A cells, luciferase, luminescence, MLSCN library. IL-6 STAT3-luciferase reporter; 100% = signal with IL-6 EC80 alone. activation (% of control), % at 5.6 µM. 190,000 tested, 0.91% active. AID 871, 2007;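 active = activation above the screen-wide mean of compound activation plus 3 SD, cut at about 130% in these data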;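 also: 0% = background luminescence of wells with medium and substrate only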
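System – human U3A cells carrying STAT3-luciferase construct · Probe or stimulus – Interleukin-6, 33 ng/mL · Schedule – compound 1 h, then IL-6 6 h at 37 °C · Signal – luminescence from STAT3-driven luciferase reporter · Evaluation – percent of IL-6-only median luminescence · Benchmarks – IL-6-only high control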
STAT3 act-2 = STAT3 reporter potentiators, retest of hits, confirmation, U3A cells, luciferase, luminescence; potentiation (% of control), % at 5.7 µM; IL-6 potentiation; U3A cells lack STAT1; 100 means same as IL-6 alone; 1,200 tested, 64% active; shares compounds with STAT3 act-1;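 active = percent activation of the STAT3 luciferase reporter above a set limit taken from the earlier primary screen, cut at about 130% in these data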;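 also: 0% = background signal of medium plus substrate and 100% = median of IL-6 with DMSO wells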
NFkB act 2 = NF-kB reporter activators in human cells, counter-screen for STAT3 activator project | shares compounds with STAT3 act-1 | activation (% of control), % at 5.7 µM | AID 1309, 2008 | NF-kappaB reporter activation | 1,200 tested, 11% active; in the data active = activation above about 120%;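 also: reporter induced by TNF-alpha stimulation; 100% = median of stimulated DMSO wells and 0% = no signal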
STAT1 act = STAT1 reporter activators, IFN-gamma induced, counter-screen for STAT3 activator project, cell-based, NIH 3T3, luciferase luminescence; NIH 3T3 STAT1-luciferase reporter; shares compounds with STAT3 act-1; 1,200 tested, 13% active; activation (% of control), % at 5.7 µM; AID 1318, 2008;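 active = activation above the solvent-only control well mean plus 3 SD, set per screening run, cut at about 120% in these data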;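 also: 100% = IFN-gamma with DMSO median signal so 100% means no change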
* = called active by the depositor; x = no result shown.

SMILES	TRAIL sens C8	STAT3 inh	STAT1 inh	PPC-1+TRAIL kill	STAT3 act-1	STAT3 act-2	NFkB act 2	STAT1 act
CC1(C)Cc2nc3sc4c(SCC(=O)NCc5ccccc5)ncnc4c3cc2CO1	19.7	-13.3	-33.9	13.4	111.0	x	x	x
O=C(Nc1nc2ccccc2[nH]1)c1cccc(Br)c1	33.9	x	x	x	x	x	x	x
Cc1ccccc1NS(=O)(=O)c1cc(C(=O)Nc2cccc(N(C)S(C)(=O)=O)c2)ccc1C	3.5	9.6	8.1	-3.1	96.2	x	x	x
CC(C)c1cccc(-c2csc(C(C)(O)c3ccc(F)c(F)c3)n2)c1 (stereo not given)	-10.1	x	x	x	x	x	x	x
COc1ccc(OC)c(Nc2nc(-c3cccs3)cs2)c1	20.8	-52.8	-11.1	12.8	146.5*	121.1	112.4	102.8
CCN(CC)c1ccc(NC(=O)c2cc(Cl)ccc2OC)cc1	12.7	-62.5	5.1	6.0	162.2*	150.7*	112.1	99.4
Nc1cc2c(cc1O)CCCC2	2.2	-35.2	-7.2	14.3	137.4*	182.8*	118.3	146.9*
COc1ccc(C2C(C(=O)c3cccs3)=C(O)C(=O)N2c2nncs2)cc1 (stereo not given)	3.2	-51.4	-1.4	9.9	150.3*	128.9	103.0	99.2
CN(C)S(=O)(=O)c1cccc(C(=O)N2CCc3ccccc32)c1	1.7	-52.8	3.7	16.6	147.8*	125.9	108.5	107.6
Cc1cc(C)n(-c2nc3ccccc3c(=O)n2OCc2ccc(Cl)cc2)n1	-4.0	-45.4	12.4	25.9	144.8*	127.7	102.0	94.6
Cc1cc(C)c2oc(-c3ccc(Cl)c(NC(=O)c4ccc(C#N)cc4F)c3)nc2c1	20.7	-81.4	-11.1	25.4	173.2*	165.2*	100.8	108.3
Cc1noc(/C=C/N(C)C)c1S(=O)(=O)N1CCc2ccccc21	14.8	-55.7	6.1	5.5	151.1*	139.2*	103.4	96.9
COc1ccccc1/C=N/NC(=O)C1=NNC(c2ccccc2)(c2ccccc2)C1	x	-52.5	10.0	19.3	148.7*	120.0	100.7	93.0
COc1cc2ccc(CC(N)=O)cc2cc1OC	-3.2	x	x	x	x	x	x	x
C[C@H](CO)N1C[C@H](C)[C@H](CN(C)Cc2ccncc2)Oc2cc(-c3ccccc3F)ccc2S1(=O)=O	11.7	x	x	x	x	x	x	x
C[C@H]1CN([C@@H](C)CO)S(=O)(=O)c2ccc(C#Cc3ccccn3)cc2O[C@@H]1CN(C)C(=O)C1CC1	-8.3	x	x	x	x	x	x	x
CCOc1ccc(NC(=O)c2cccc(S(=O)(=O)NCc3cccnc3)c2)cc1	-3.9	x	x	x	x	x	x	x
CCN(CC)CCNC(=O)c1cc2c(-c3ccc(Cl)cc3)nn(C)c2s1	32.0	-80.2	7.9	20.4	176.9*	164.5*	105.8	96.7
O=C(OCc1nc2ccccc2s1)c1cnccn1	-0.6	-37.1	-16.6	21.2	136.2*	145.8*	119.3	139.9*
CN(Cc1ccccc1)C(=O)COC(=O)C1CCN(S(=O)(=O)c2ccc3c(c2)OCCO3)CC1	8.1	x	x	x	x	x	x	x
CCOC(=O)c1[nH]c2ccccc2c1NC(=O)CC	-4.4	-109.7	8.9	10.8	193.8*	148.0*	108.2	96.0
O=C1CC(c2ccccc2Cl)=NN(c2ncnc3ccccc23)C1=O	-8.3	-59.6	-9.5	3.2	147.9*	145.6*	109.3	110.5
Cc1ccc(-c2ccc3c(c2)O[C@H](CN(C)Cc2cncnc2)[C@@H](C)CN([C@H](C)CO)S3(=O)=O)cc1	6.7	x	x	x	x	x	x	x
Cc1ccc2[nH]c(-c3cccc(F)c3)cc(=O)c2c1	20.9	-53.6	-22.9	30.3	142.4*	110.1	142.8*	116.3
Cn1c(-c2ncc(F)cc2F)cc2onc(-c3c(F)cccc3Cl)c2c1=O	7.1	x	x	x	x	x	x	x
SMILES	TRAIL sens C8	STAT3 inh	STAT1 inh	PPC-1+TRAIL kill	STAT3 act-1	STAT3 act-2	NFkB act 2	STAT1 act
COc1ccc(NC(=O)Cn2cc(C(C)=O)c3ccccc32)cc1	0.2	x	x	x	x	x	x	x
CCN(C[C@H]1N[C@@](Cc2ccccc2)(C(=O)OC)[C@H]2C(=O)N(C)C(=O)[C@@H]12)C(=O)Nc1ccc(C(F)(F)F)cc1	-15.1	x	x	x	x	x	x	x
COc1cc2c(cc1OC)CN(CC(=O)Nc1ccccc1C#N)CC2	-3.2	-63.9	4.4	3.9	159.1*	138.2*	104.5	93.9
Nc1nnc(Cc2c[nH]c3ccccc23)s1	-7.3	-41.4	11.1	-7.6	142.6*	154.2*	112.6	102.3
COc1ccc(CN2C(=O)C(CC(=O)NCCc3ccccn3)CC(C(=O)N(C)C)=C2C)cc1 (stereo not given)	3.1	x	x	x	x	x	x	x
Cc1ccc(S(=O)(=O)N2CCCC(C(=O)NCCc3ccc(Cl)cc3)C2)cc1 (stereo not given)	-6.0	x	x	x	x	x	x	x
O=c1oc2ccccc2c(Nc2cc3ccccc3cc2O)c1[N+](=O)[O-]	-5.1	-45.1	-7.7	30.2	140.7*	170.7*	111.9	116.6
CCSc1nc(N)nc2c1ncn2C1OC(CO)C(O)C1O (stereo not given)	-2.3	x	x	x	x	x	x	x
COc1ccc2[nH]c(-c3cccc(F)c3)cc(=O)c2c1	25.1	-60.4	-30.2	7.0	148.1*	119.5	130.1*	125.5*
CCCc1cc2c(=O)c(-c3nc4ccccc4s3)c(COCC(=O)O)oc2cc1O	2.4	-57.5	2.4	-2.1	151.2*	146.5*	115.9	104.5
COc1ccc(S(=O)(=O)N2CCN(c3ccc4nnc(-c5ccccc5)n4n3)CC2)cc1	53.9*	-40.8	-4.2	-21.3	142.8*	119.8	107.0	113.1
COc1ccccc1NC(=O)c1[nH]c(C)c(C(C)=O)c1C	12.5	-60.1	2.9	0.5	162.3*	158.1*	104.6	96.6
O=C(CNC(=O)c1cccc(-n2cnnn2)c1)Nc1ccc(F)c(F)c1	-10.8	x	x	x	x	x	x	x
Cc1oc(/N=C/c2ccc(Cl)cc2)c(C#N)c1C	11.4	-49.9	-9.3	17.6	145.6*	136.4*	104.5	112.8
Cc1cc(C)nc(N/N=C/c2ccccc2Cl)n1	1.8	x	x	28.7	x	x	x	x
C#Cc1ccc(NC(=O)C2(C)CCN2C(=O)C2(c3ccccc3)CC2)cc1 (stereo not given)	44.9	x	x	x	x	x	x	x
O=C/C(=C\Nc1ccc(C(=O)N2CCOCC2)cc1)c1nc2ccccc2o1	19.7	-61.0	1.4	20.0	160.8*	153.4*	101.4	104.7
O=C(NCCC(=O)N1CCN(c2ncccn2)CC1)c1ccccc1	-4.0	-41.7	-12.1	20.0	139.5*	101.7	104.6	99.3
